In ChEMBL document CHEMBL1135562, “Cyclic acid anhydrides as a new class of potent, selective and non-peptidic inhibitors of geranylgeranyl transferase” (Bioorg Med Chem Lett, 2002):

Columns and labels:
[1] = molecular target: T1, Protein farnesyl/geranylgeranyl transferase (Homo sapiens) (UniProt P49354+P49356+P53609); assay: Ratio of human Farnesyltransferase to human Geranylgeranyl transferase type I activity as IC50; 900:500; format: protein-complex assay
[2] = molecular target: T2, Geranylgeranyl transferase type I (Homo sapiens, UniProt P49354+P53609); assay: In vitro inhibition of geranylgeranyl-protein transferase type-I; format: protein-complex assay
Procedure, shortened: (§1)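 Recombinant human GGPTase-I; substrate recombinant human H-Ras CVLL with [1-(n)-3H]geranylgeranylpyrophosphate (615 GBq/mmol). Activity is the [3H]geranylgeranyl transferred to Ras, measured by filter binding. IC50 is the concentration inhibiting specific activity by 50%, derived by non-linear regression fit to a dose–response curve.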

[3] = molecular target: T3, Protein farnesyltransferase (Homo sapiens, UniProt P49354+P49356); assay: In vitro inhibition of farnesyl-protein transferase; format: protein-complex assay
Procedure, shortened: (§2)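 Recombinant human FPTase; substrate recombinant human wild-type H-Ras with [1-(n)-3H]farnesylpyrophosphate (555 GBq/mmol). Enzyme activity is the [3H]farnesyl transferred to Ras, measured by filter binding. IC50 is the concentration giving 50% inhibition of specific activity, fitted by non-linear regression to a dose–response curve.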

[4] = molecular target: T1, Protein farnesyl/geranylgeranyl transferase (Homo sapiens); assay: Ratio of human Farnesyltransferase to human Geranylgeranyl transferase type I activity as IC50; 166:252; format: protein-complex assay
[5] = molecular target: T3, Protein farnesyltransferase; assay: In vitro inhibition of Farnesyltransferase; format: protein-complex assay; procedure, shortened: as §2
[6] = molecular target: T2, Geranylgeranyl transferase type I; assay: In vitro inhibition of Geranylgeranyl transferase type I; format: protein-complex assay; procedure, shortened: as §1
[7] = In vitro inhibition of geranylgeranyl-protein transferase type-II; parameters: species or system Homo sapiens

Row | SMILES | IC50 [2] [µM] | IC50 [3] [µM] | also measured
1 | COC(=O)C1CC=C(CCC=C(C)C)CC1C(=O)OC (configuration not stated) |  |  | Ratio [1]: 1.8
2 | CCCCCCCCCCCC(=O)OC(=O)CCCCCCCCCCC [DODECANOIC ANHYDRIDE] | 229 | 854 | 
3 | CC(C)CCCC(C)CCCC(C)CCCC1=CCC(C(=O)O)C(C(=O)O)C1 (configuration not stated) | > 1000 | > 1000 | 
4 | CCCCCCCCC/C=C/CC(CC(=O)O)C(=O)O (configuration not stated) | > 1000 | 402 | 
5 | CCCCCCCCCCCCC(C(=O)O)C(C(=O)O)C(=O)O (configuration not stated) |  |  | Ratio [4]: 0.66
6 | CC(C)=CCC/C(C)=C/CCC1=CCC2C(=O)OC(=O)C2C1 (configuration not stated) [listing 1 of 2 here] |  |  | IC50 [5]: 9 µM; IC50 [6]: 503 µM
7 | C=C1CC(=O)OC1=O [ITACONIC ANHYDRIDE] | > 1000 | > 1000 | 
8 | CCCCCCCCC/C=C/CC1CC(=O)OC1=O (configuration not stated) | 401 | > 1000 | 
9 | CCCCCCCCCCCCCC/C(C(=O)O)=C(\C)C(=O)O [CHAETOMELLIC ACID A] | 92 |  | IC50 [7]: 34 µM
10 | CC(C)CCCC(C)CCCC(C)CCCC1=CCC2C(=O)OC(=O)C2C1 (configuration not stated) | 20.8 | > 1000 | 

Continued, in another order:

Row | IC50 [2] [µM] | IC50 [3] [µM] | SMILES | also measured
11 | 420 | > 1000 | CC(C)=CCC/C(C)=C/C=C1\CCC(C(=O)O)C(C(=O)O)C1 (configuration not stated) | 
12 | 40.2 | 449 | CC(C)=CCCC1=CCC2C(=O)OC(=O)C2C1 (configuration not stated) | 
13 | 900 | > 1000 | CC(C)=CCCC1=CCC(C(=O)O)C(C(=O)O)C1 (configuration not stated) | 
14 | 136 | 190 | CC(C)=CCC/C(C)=C/CCC1=CCC2C(=O)OC(=O)C2C1 (configuration not stated) [listing 2 of 2 here] | 
15 | > 1000 |  | COC(=O)C1CC=C(CCCC(C)CCCC(C)CCCC(C)C)CC1C(=O)OC (configuration not stated) | 
